These results are taken from ChEMBL document CHEMBL4308830, “Design, Synthesis, and Characterization of 4-Undecylpiperidine-2-carboxamides as Positive Allosteric Modulators of the Serotonin (5-HT) 5-HT2C Receptor” (J Med Chem, 2018).

Data set [1] concerns the target Alpha-2A adrenergic receptor (Homo sapiens) (UniProt P08913). As to the kind of experiment: Displacement of [3H]-rauwolscine from recombinant human alpha-2A adrenergic receptor expressed in MDCK cell membranes at 10 uM after 90 mins by scintillation counting method relative to control. The procedure, abridged: (§1)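 Single-concentration screen at 10 μM test compound, each target labelled with the radioligand given in the line. The read-out is mean % inhibition of specific radioligand binding (n = 4). Targets above 50% inhibition went on to full competition isotherms, and Ki came from best-fit IC50 by the Cheng–Prusoff equation.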
Background: Displacement assays read how much labelled ligand stays bound in the presence of the test substance.

Data set [2] concerns Rattus norvegicus. Put plainly: Increase in WAY163909-induced suppression of spontaneous locomotor activity in Sprague-Dawley rat assessed as reduction in total ambulation at 5 mg/kg, ip administered as single dose measured for 30 mins. Format: functional, organism-based. A digest of the protocol:
(§2)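 Rats (n = 9–10/group) received SB242084 (1 mg/kg ip) or vehicle (8% 2-hydroxypropyl-β-cyclodextrin) 15 min before ip WAY163909 (1 mg/kg) plus compound (5 mg/kg). They were placed in monitors immediately; ambulations and vertical activity were totalled over 30 min. Analysis: ANOVA with Bonferroni comparisons.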

In data set [3] the target is 5-hydroxytryptamine receptor 1D (Homo sapiens) (UniProt P28221). As to the kind of experiment: Displacement of [3H]-GR125743 from recombinant human 5-HT1DR expressed in HEKT cell membranes at 10 uM after 90 mins by scintillation counting method relative to control.
For data set [4], the target named is T1, 5-hydroxytryptamine receptor 2C (Homo sapiens) (UniProt P28335).
T1 sequence (whole entry): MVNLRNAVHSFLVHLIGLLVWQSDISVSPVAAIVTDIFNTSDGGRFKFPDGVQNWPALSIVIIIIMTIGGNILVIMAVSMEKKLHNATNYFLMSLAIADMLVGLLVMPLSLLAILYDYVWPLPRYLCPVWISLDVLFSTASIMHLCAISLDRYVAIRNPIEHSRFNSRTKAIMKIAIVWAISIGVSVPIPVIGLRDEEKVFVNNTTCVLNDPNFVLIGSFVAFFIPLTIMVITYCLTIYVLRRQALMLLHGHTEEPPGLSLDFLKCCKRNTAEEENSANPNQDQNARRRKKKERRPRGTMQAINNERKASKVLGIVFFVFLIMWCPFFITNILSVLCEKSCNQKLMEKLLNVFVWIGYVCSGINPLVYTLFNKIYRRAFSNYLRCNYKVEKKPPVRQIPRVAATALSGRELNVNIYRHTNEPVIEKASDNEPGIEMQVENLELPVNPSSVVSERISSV
As to the kind of experiment: Displacement of [3H]-mesulergine from recombinant human 5-HT2CR expressed in Flp-IN HEK cell membranes at 10 uM after 90 mins by scintillation counting method relative to control. The procedure, abridged:
as §1

Data set [5] addresses 5-hydroxytryptamine receptor 5A (Homo sapiens) (UniProt P47898). As to the kind of experiment: Displacement of [3H]-LSD from recombinant human 5-HT5AR expressed in Flp-IN CHO cell membranes at 10 uM after 90 mins by scintillation counting method relative to control.
Data set [6] addresses 5-hydroxytryptamine receptor 1E (Homo sapiens) (UniProt P28566). As to the kind of experiment: Displacement of [3H]-5-HT from recombinant human 5-HT1ER expressed in HEK cell membranes at 10 uM after 90 mins by scintillation counting method relative to control.
Data set [7] has as its target 5-hydroxytryptamine receptor 1A (Homo sapiens) (UniProt P08908). As to the kind of experiment: Displacement of [3H]-8-OH-DPAT from recombinant human 5-HT1AR expressed in CHO cell membranes at 10 uM after 90 mins by scintillation counting method relative to control.
Data set [8] concerns Rattus norvegicus. Put plainly: Reduction in cocaine cue reactivity in Sprague-Dawley rat assessed as decrease in active lever presses at 1 mg/kg, ip administered as single dose 15 mins prior to self administration of cocaine. The data set is classed as functional, organism-based. A digest of the protocol: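 Catheterized male Sprague–Dawley rats self-administered cocaine (0.75 mg/kg/infusion iv, each paired with light/pump cue) in 14 daily 180 min sessions, reaching FR5 stability. After 24 h they received saline (1 mL/kg ip) or compound (1 mg/kg ip) 15 min before a cue reactivity test.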

Data set [9] addresses Sodium-dependent serotonin transporter (Homo sapiens) (UniProt P31645). As to the kind of experiment: Displacement of [3H]-citalopram from recombinant human SERT expressed in HEK cell membranes at 10 uM after 90 mins by scintillation counting method relative to control.
In data set [10] the target is D(1A) dopamine receptor (Homo sapiens) (UniProt P21728). Put plainly: Displacement of [3H]-SCH23390 from recombinant human D1R expressed in HEKT cell membranes at 10 uM after 90 mins by scintillation counting method relative to control.
Data set [11] has as its system Rattus norvegicus. Put plainly: Suppression of spontaneous locomotor activity in Sprague-Dawley rat assessed as reduction in total vertical activity at 5 mg/kg, ip administered as single dose measured for 30 mins. Format: functional, organism-based. A digest of the protocol: (§3)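 Male Sprague–Dawley rats naive to activity monitors (n = 7–8/group) received saline (1 mL/kg ip) or compound (0.5, 1 or 5 mg/kg ip) immediately before testing. Ambulations and vertical counts were taken in 5 min bins for 90 min and totalled over the first 30 min. Analysis: one-way ANOVA with Dunnett's comparisons to vehicle.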

Data set [12] addresses Alpha-2B adrenergic receptor (Homo sapiens) (UniProt P18089). Put plainly: Displacement of [3H]-rauwolscine from recombinant human alpha-2B adrenergic receptor expressed in HEKT cell membranes at 10 uM after 90 mins by scintillation counting method relative to control. The procedure, abridged:
as §1

The target of data set [13] is Sodium-dependent dopamine transporter (Homo sapiens) (UniProt Q01959). Put plainly: Displacement of [3H]-WIN35428 from recombinant human DAT expressed in HEK cell membranes at 10 uM after 90 mins by scintillation counting method relative to control. A digest of the protocol: as §1
Data set [14] relates to CHO. Put plainly: Cytotoxicity against CHO cells at 0.1 to 1000 nM after 1 hrs by LDH release assay. The data set is classed as cell-based, Cricetulus griseus. The settings on record: chinese hamster, 1 µM. A digest of the protocol:
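Lactate dehydrogenase release assay for cytotoxicity, compounds tested at 0.1 nM and 1 μM.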
Background: LDH in the medium is a marker of cell lysis.

Data set [15] relates to Rattus norvegicus. As to the kind of experiment: Suppression of spontaneous locomotor activity in Sprague-Dawley rat assessed as reduction in total ambulation at 5 mg/kg, ip administered as single dose measured for 30 mins. Format: functional, organism-based. A digest of the protocol: as §3
For data set [16], the target named is D(1B) dopamine receptor (Homo sapiens) (UniProt P21918). As to the kind of experiment: Displacement of [3H]-SCH23390 from recombinant human D5R expressed in HEKT cell membranes at 10 uM after 90 mins by scintillation counting method relative to control.
Data set [17] in a line: Clearance in Sprague-Dawley rat at 5 mg/kg, iv administered as single dose. Format: ADME, organism-based. The settings on record: in vivo.
Data set [18] deals with Rattus norvegicus. Put plainly: Increase in WAY163909-induced suppression of spontaneous locomotor activity in Sprague-Dawley rat assessed as reduction in total vertical activity at 5 mg/kg, ip administered as single dose measured for 30 mins. The data set is classed as functional, organism-based. The procedure, abridged:
as §2

Data set [19] addresses T1, 5-hydroxytryptamine receptor 2C (Homo sapiens). Put plainly: Intrinsic agonist activity at human 5-HT2CR expressed in CHO cells assessed as induction of intracellular calcium release at 1 nM incubated for 15 mins measured every 1 sec for 120 secs by calcium-4 dye based FLIPR assay. The data set is classed as functional, cell-based. The procedure, abridged:
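CHO cells stably expressing human unedited INI 5-HT2CR were plated, serum-starved 3 h, then loaded with Calcium 4 dye plus 2.5 mM probenecid (60 min 37 °C, then 15 min RT). Compound (1 nM) was added; the read after this addition gave intrinsic agonism. 5-HT (10 pM–10 μM) followed 15 min later. FLIPR-TETRA: 10 s baseline, 1 s reads for 120 s after compound and 360 s after 5-HT. Emax came from 4-parameter fits, ≥3 biological replicates in triplicate.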

Molecules are shown by their SMILES. Activity calls are given as the source filed them. The calls are words filed in the database; no cut-off is given here.

Sequence of Alpha-2A adrenergic receptor (Homo sapiens) (P08913 whole entry): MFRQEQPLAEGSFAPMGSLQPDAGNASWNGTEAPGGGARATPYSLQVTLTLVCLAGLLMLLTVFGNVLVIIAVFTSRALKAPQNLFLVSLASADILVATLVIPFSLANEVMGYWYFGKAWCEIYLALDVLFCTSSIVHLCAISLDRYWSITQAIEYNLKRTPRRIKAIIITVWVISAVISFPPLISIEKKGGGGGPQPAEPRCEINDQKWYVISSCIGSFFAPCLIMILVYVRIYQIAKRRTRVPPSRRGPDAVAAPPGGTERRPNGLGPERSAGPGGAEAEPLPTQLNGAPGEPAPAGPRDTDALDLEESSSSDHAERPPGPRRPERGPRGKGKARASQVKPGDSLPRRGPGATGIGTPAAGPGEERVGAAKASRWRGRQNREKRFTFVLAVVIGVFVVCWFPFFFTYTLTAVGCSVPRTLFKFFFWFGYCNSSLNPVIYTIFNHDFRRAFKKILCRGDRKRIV
Sequence of Sodium-dependent serotonin transporter (Homo sapiens) (P31645 whole entry, looked up): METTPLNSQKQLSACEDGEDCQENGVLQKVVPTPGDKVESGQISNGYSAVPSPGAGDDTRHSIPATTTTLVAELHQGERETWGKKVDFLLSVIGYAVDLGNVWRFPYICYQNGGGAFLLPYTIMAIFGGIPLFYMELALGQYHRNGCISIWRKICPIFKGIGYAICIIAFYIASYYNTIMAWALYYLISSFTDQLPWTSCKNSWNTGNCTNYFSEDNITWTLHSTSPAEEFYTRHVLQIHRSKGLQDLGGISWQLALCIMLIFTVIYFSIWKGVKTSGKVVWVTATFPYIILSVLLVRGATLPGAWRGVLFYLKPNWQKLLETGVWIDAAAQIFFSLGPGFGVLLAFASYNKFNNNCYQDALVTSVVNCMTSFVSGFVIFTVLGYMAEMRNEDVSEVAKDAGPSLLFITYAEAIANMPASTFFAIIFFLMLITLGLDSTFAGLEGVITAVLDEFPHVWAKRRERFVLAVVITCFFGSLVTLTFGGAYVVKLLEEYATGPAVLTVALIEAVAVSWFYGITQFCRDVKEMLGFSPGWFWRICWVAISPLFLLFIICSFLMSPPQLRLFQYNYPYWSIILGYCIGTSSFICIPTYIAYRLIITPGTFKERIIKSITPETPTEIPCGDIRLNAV
Sequence of 5-hydroxytryptamine receptor 5A (Homo sapiens) (P47898 whole entry): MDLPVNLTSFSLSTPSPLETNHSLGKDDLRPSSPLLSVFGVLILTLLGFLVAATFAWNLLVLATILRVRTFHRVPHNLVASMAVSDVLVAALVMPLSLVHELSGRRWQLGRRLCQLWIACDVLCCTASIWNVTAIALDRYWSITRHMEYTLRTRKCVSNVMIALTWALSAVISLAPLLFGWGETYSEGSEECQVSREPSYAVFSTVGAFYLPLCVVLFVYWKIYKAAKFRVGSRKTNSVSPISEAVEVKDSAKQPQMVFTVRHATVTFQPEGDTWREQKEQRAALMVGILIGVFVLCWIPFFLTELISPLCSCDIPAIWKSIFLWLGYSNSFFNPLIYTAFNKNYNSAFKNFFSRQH
Sequence of 5-hydroxytryptamine receptor 1D (Homo sapiens) (P28221 whole entry): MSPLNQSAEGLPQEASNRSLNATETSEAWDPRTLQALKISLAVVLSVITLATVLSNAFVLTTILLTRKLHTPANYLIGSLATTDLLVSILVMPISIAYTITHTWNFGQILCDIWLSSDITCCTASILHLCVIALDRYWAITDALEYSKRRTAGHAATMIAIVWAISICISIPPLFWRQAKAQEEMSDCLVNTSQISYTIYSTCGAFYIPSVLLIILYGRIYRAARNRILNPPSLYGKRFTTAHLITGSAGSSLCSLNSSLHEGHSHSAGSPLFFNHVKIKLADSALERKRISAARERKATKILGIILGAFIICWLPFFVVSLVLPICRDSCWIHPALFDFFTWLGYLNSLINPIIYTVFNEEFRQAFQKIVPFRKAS
Sequence of Sodium-dependent dopamine transporter (Homo sapiens) (Q01959 whole entry): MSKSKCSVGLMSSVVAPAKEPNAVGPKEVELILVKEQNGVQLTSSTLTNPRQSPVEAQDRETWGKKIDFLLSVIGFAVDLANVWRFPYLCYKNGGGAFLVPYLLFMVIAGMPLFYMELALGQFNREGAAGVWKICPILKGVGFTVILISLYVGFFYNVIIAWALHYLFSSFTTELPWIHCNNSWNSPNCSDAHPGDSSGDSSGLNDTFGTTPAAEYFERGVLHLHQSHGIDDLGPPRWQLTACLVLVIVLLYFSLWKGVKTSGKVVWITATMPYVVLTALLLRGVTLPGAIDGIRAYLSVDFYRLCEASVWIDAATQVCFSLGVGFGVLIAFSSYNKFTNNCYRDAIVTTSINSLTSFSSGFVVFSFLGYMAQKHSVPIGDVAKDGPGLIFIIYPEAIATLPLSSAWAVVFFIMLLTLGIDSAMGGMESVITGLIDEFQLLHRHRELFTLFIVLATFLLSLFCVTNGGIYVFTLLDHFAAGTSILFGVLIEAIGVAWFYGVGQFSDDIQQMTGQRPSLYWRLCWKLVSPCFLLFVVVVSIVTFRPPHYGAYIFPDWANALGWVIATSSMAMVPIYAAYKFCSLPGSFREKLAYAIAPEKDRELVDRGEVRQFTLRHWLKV
Sequence of Alpha-2B adrenergic receptor (Homo sapiens) (P18089 whole entry): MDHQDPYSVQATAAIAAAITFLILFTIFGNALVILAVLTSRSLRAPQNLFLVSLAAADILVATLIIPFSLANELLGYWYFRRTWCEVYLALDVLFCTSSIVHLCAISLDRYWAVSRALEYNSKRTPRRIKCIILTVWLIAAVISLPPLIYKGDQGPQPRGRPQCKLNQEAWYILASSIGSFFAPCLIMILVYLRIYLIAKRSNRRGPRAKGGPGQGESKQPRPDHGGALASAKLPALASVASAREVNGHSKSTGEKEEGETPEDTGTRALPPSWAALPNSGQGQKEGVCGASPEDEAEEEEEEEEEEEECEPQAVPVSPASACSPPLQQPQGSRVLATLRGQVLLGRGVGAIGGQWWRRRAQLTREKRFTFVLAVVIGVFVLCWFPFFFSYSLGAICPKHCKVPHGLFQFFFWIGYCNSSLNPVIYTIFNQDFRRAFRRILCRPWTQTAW
Sequence of D(1B) dopamine receptor (Homo sapiens) (P21918 whole entry): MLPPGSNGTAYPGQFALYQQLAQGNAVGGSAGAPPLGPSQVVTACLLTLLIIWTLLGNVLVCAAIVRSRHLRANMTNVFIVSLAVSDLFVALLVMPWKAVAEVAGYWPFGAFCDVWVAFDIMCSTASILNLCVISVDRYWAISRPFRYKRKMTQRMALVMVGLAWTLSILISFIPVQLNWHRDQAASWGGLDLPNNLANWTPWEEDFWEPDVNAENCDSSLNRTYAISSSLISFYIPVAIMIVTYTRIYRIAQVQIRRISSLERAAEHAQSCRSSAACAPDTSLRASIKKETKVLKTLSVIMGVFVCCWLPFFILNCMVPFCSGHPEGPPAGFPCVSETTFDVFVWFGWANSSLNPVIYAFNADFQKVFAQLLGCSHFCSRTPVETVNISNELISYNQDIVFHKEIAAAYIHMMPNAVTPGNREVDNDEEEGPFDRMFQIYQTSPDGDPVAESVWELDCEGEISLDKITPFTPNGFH
Sequence of 5-hydroxytryptamine receptor 1A (Homo sapiens) (P08908 whole entry, the tested form may be a part): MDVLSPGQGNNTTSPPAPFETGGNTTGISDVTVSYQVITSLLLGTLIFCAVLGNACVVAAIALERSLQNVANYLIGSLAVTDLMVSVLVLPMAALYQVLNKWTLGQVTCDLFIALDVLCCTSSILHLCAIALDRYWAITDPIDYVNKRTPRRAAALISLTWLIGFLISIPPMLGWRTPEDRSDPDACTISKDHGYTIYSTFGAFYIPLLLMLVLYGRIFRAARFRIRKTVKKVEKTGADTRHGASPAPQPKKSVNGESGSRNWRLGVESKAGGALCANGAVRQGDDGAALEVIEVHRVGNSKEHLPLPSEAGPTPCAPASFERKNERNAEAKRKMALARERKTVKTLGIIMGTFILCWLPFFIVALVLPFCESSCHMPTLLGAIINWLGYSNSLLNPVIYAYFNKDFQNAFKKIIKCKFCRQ
Sequence of D(1A) dopamine receptor (Homo sapiens) (P21728 whole entry): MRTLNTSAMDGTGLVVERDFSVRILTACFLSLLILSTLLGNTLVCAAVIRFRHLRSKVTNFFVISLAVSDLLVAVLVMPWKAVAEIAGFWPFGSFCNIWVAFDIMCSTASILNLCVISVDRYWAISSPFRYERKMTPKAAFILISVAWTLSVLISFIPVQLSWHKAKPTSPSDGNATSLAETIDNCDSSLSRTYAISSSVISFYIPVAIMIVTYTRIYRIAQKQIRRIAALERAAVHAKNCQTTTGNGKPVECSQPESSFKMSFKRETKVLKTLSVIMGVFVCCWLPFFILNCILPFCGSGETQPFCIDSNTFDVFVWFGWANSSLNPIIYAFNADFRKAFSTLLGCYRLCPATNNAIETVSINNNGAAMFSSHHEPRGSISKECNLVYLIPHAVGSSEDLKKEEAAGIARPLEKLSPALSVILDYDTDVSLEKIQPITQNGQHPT
Sequence of 5-hydroxytryptamine receptor 1E (Homo sapiens) (P28566 whole entry): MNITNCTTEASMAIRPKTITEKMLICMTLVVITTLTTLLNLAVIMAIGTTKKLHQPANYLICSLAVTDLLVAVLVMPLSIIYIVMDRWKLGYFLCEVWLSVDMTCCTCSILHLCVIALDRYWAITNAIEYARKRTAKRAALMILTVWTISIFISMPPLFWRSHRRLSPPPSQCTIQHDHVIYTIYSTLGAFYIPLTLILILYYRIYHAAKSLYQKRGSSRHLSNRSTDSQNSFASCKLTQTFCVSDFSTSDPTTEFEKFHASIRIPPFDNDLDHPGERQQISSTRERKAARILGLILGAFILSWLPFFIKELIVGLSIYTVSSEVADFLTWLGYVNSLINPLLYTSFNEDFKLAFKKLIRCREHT

By inhibition is commonly meant the percentage by which the read-out fell short of the control. `CCCCCCCCCCC[C@@H]1CCN[C@H](C(=O)NCC(O)CO)C1` (relative stereo): the inhibition in data set [1] worked out at 85.1%; in data set [3], 5.5%; in [4], 9.8%; in data set [5], 17.2%; in [6], 0.7%; in [7] it was 25.7%. The inhibition stood at 24.8% in [9]; 29.3% in [10]; 80.7% in data set [12]; 66.3% in [13]; 32.5% in data set [16]. The outcome in data set [2], in [8], in data set [11], in data set [15] and in [18] was Active. The Activity entry in [14] was “Non-Toxic”. Further, the CL in [17] worked out at 89.5 mL/min/kg. In addition, the result in [19] was inactive.
